Measurements published in ChEMBL document CHEMBL4819082, “Ximaoglaucumins A - F, new cembranoids with anti-inflammatory activities from the South China Sea soft coral Sarcophyton glaucum” (Bioorg Med Chem, 2021).

Columns and labels:
[1] = test system: BV-2; experiment: Antiinflammatory activity against mouse BV2 cells assessed as reduction in LPS-induced NO production at 10 uM incubated for 2 hrs followed by LPS stimulation and measured after 24 hrs by Griess reagent based assay relative to control; type: functional; conditions: BV-2, 26 h
Summary of the method: (§1)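 BV-2 cells were seeded at 2.0×10^5 cells/mL in DMEM high-glucose with 10% FBS and grown 24 h at 37 °C, 5% CO₂. They were pretreated with compound for 2 h, then exposed to LPS at 100 ng/mL for 24 h. Medium was mixed 1:1 with Griess buffer for 15 min at room temperature and read at 540 nm. Nitrite came from a sodium nitrite standard curve and was normalized to the LPS-group mean (100%).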

[2] = Cytotoxicity against mouse BV2 cells assessed as cell viability at 10 uM measured after 24 hrs by MTT assay; type: cell-based, BV-2; conditions: read-out: Activity
Summary of the method: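 BV-2 cells were seeded at 1.25×10^4 cells/mL and grown 24 h at 37 °C, 5% CO₂. They were then exposed to compound for 24 h, with 0.5 mg/mL MTT added for the final 3 h. Absorbance was read at 490 nm, and viability was normalized to the untreated control mean (100%).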

[3] = test system: BV-2; experiment: Antiinflammatory activity against mouse BV2 cells assessed as reduction in LPS-induced IL-1beta mRNA expression incubated for 2 hrs followed by LPS stimulation and measured after 6 hrs by qRT-PCR analysis; type: functional, cell-based; conditions: time 8.0 hrs
Summary of the method: (§2)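 BV-2 microglia were seeded at 1 × 10⁵ cells/mL, pretreated with compound for 2 h, then given LPS at 100 ng/mL for 6 h. Total RNA was extracted with Trizol and reverse-transcribed to cDNA, and IL-1β or IL-6 transcripts were quantified.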

[4] = test system: BV-2; experiment: Antiinflammatory activity against mouse BV2 cells assessed as reduction in LPS-induced IL-6 mRNA expression incubated for 2 hrs followed by LPS stimulation and measured after 6 hrs by qRT-PCR analysis; type: functional, cell-based; conditions: time 8.0 hrs; summary of the method: as §2
[5] = test system: BV-2; experiment: Antiinflammatory activity against mouse BV2 cells assessed as reduction in LPS-induced NO production at 20 uM incubated for 2 hrs followed by LPS stimulation and measured after 24 hrs by Griess reagent based assay relative to control; type: functional; conditions: BV-2, 26 h; summary of the method: as §1

| SMILES | NO production (% of LPS) at 10 µM [1] | viability at 24 h, 10 µM [2] | inhibition [3] | inhibition [4] | NO production (% of LPS) at 20 µM [5] |
| --- | --- | --- | --- | --- | --- |
| C/C1=C\CC/C(C)=C/C=C(/C(C)C)[C@@H](O)C[C@](C)(O)/C=C/C1 | 79.5% | 95.2% |  |  |  |
| C/C1=C\C=C(\C(C)C)[C@@H](O)[C@H](O)/C(C)=C/CC/C(C)=C/CC1 | 68.7% | 101% | Dose-Dependent Effect | Dose-Dependent Effect |  |
| C/C1=C\C=C(\C(C)C)CC/C(C)=C/CC/C(C)=C/CC1 | 85.5% | 100% |  |  |  |
| Oc1ccc(/C=C/c2cc(O)cc(O)c2)cc1 [RESVERATROL] |  |  |  |  | 74.3% |
| C/C1=C\C=C(\C(C)C)[C@@H](O)C/C(C)=C/CC/C(C)=C/CC1 | 67.8% | 106% | Dose-Dependent Effect | Dose-Dependent Effect |  |
| C=C1CC/C=C(\C)C[C@H](OC(C)=O)/C(C(C)C)=C\C=C(/C)CC[C@H]1O | 74.5% | 108% |  |  |  |
| C/C1=C\CC/C(C)=C/C=C(/C(C)C)[C@@H](O)C[C@@](C)(OO)/C=C/C1 | 85.3% | 104% |  |  |  |
| C=C1C[C@H](O)/C(C(C)C)=C\C=C(/C)CC/C=C(\C)CC[C@@H]1OO | 74.2% | 103% |  |  |  |
| CC(=O)OC/C1=C\CC/C(C)=C/CC[C@](C)(O)[C@H]2C=C(C(C)C)[C@H](C1)O2 | 92.7% | 102% |  |  |  |
| C=C1C[C@H](O)/C(C(C)C)=C\C=C(/C)CC/C=C(\C)CC[C@H]1O | 75.9% | 96% |  |  |  |
| C/C1=C\[C@H]2O[C@](C)(CC[C@H]2C(C)C)[C@@H](O)CC/C(C)=C/CC1 | 87.2% | 99.9% |  |  |  |
| C/C1=C\CC[C@](C)(O)/C=C/[C@H](C(C)C)CC/C(C)=C/CC1 | 76.5% | 106% |  |  |  |
| C=C1CC/C=C(\C)C[C@H](O)/C(C(C)C)=C\C=C(/C)CC[C@H]1O | 84.6% | 102% |  |  |  |
| C/C1=C\C=C(\C(C)C)[C@@H](O)C[C@]2(C)O[C@H]2CC/C(C)=C/CC1 | 77.9% | 101% |  |  |  |
| C/C1=C/C=C(/C(C)C)[C@@H](O)C/C(C)=C/CC/C(C)=C/CC1 | 88.8% | 103% |  |  |  |
| CC(=O)OC/C1=C\CC/C(C)=C/CC/C(C)=C/C=C(/C(C)C)[C@@H](O)C1 | 71.3% | 111% |  |  |  |
| C/C1=C\C=C(\C(C)C)CC/C(C)=C/CCC(C)(O)/C=C/C1 (stereo unspecified) | 80.2% | 101% |  |  |  |
| CC(=O)O[C@H]1C/C(C)=C/CCC(C)(O)/C=C/C/C(C)=C/C=C\1C(C)C (stereo partly specified) | 74.4% | 97.2% |  |  |  |
| C/C1=C\CC[C@](C)(O)[C@H]2C=C(C(C)C)[C@H](C/C(C)=C/CC1)O2 | 82% | 99.2% |  |  |  |
